Test results as given in ChEMBL document CHEMBL1122019, “Synthesis and enzymic activity of 6-carbethoxy- and 6-ethoxy-3,7-disubstituted-pyrazolo[1,5-a]pyrimidines and related derivatives as adenosine cyclic 3' ,5'-phosphate phosphodiesterase inhibitors” (1982).

Assays:
[1] = organism: Bos taurus; assay: Relative inhibition of bovine heart cAMP phosphodiesterase compared to theophylline
Outline: (§1)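 Partially purified cAMP PDEs from beef heart, rabbit lung and rabbit kidney. Assay mixture in 0.5 mL: 25 μmol Tris-HCl pH 7.5, 5 μmol MgCl2, 10–75 μg enzyme protein, 350 pmol [3H]cAMP, and at least seven inhibitor concentrations (0.5 μM–5 mM). 5'-AMP formed measured at at least three time points (3–12 min) to confirm linear rates. I50 read graphically from % inhibition vs log concentration; α = I50 compound / I50 theophylline, with theophylline run in each experiment.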

[2] = organism: Oryctolagus cuniculus; assay: Ratio of I50 of compound and I50 of theophylline for inhibition of cAMP phosphodiesterase isolated from rabbit lung; outline: as §1
[3] = organism: Oryctolagus cuniculus; assay: Ratio of I50 of compound and I50 of theophylline for inhibition of cAMP phosphodiesterase isolated from rabbit kidney
[4] = organism: Sus scrofa; assay: Inhibition of ADP-induced platelet aggregation at 100 ug/mL; format: functional
Outline: (§2)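 Platelet-rich plasma from pig blood anticoagulated with sodium citrate (final 0.3 g/100 mL in blood), spun 500g for 20 min at 20 °C; about 2.0–8.0×10^8 platelets/mL, counted in duplicate. ADP-induced aggregation followed turbidimetrically at 600 nm with stirring (Born method). Criterion: 50% inhibition at ≤100 mcg/mL test compound, compared with adenosine as standard.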

[5] = organism: Sus scrofa; assay: Inhibition of ADP-induced platelet aggregation at 50 ug/mL; format: functional; outline: as §2
[6] = organism: Sus scrofa; assay: Inhibition of ADP-induced platelet aggregation at 25 ug/mL; format: functional; outline: as §2
[7] = organism: Oryctolagus cuniculus; assay: Relative inhibition of rabbit lung cAMP Phosphodiesterase compared to theophylline (Insoluble)
[8] = Inhibition of ADP-induced platelet aggregation at 100 ug/mL
[9] = organism: Oryctolagus cuniculus; assay: Relative inhibition of rabbit lung cAMP Phosphodiesterase compared to theophylline; outline: as §1
[10] = test system: cAMP phosphodiesterase (Bos taurus); assay: Relative inhibition of beef heart cAMP phosphodiesterase compared to theophylline; conditions: target entry is the homologue from another species

## CCOC(=O)c1cnc2ccnn2c1N(CC)CC
[1]
  Ratio: 2.3
[2]
  Ratio: 1.8
[3]
  Ratio: 2

## CCOC(=O)c1cnc2c(Br)cnn2c1NCCO
[4]
  inhibition at 100 µg/mL: 72%
[2]
  Ratio: 1.3
[3]
  Ratio: 3.1

## CCOc1cnc2c(CC)cnn2c1NCCC(=O)O
[2]
  Ratio: 1
[3]
  Ratio: 0.6

## CCNc1c(C(=O)OCC)cnc2c(Br)cnn12
[4]
  inhibition at 100 µg/mL: 77%
[2]
  Ratio: 4
[3]
  Ratio: 8

## CCOc1cnc2c(CC)cnn2c1NCC(=O)O
[2]
  Ratio: 0.7
[3]
  Ratio: 0.4

## CCSc1cc(C)nc2c(CC)cnn12
[2]
  Ratio: 8.9

## CCOC(=O)c1cnc2ccnn2c1NCCO
[4]
  inhibition at 100 µg/mL: 92%
[5]
  inhibition at 50 µg/mL: 47%
[2]
  Ratio: 1.5
[3]
  Ratio: 0.3

## CCCOc1c(C(=O)OCC)cnc2ccnn12
[2]
  Ratio: 0.6
[3]
  Ratio: 0.6

## CCOC(=O)c1cnc2ccnn2c1SCC
[2]
  Ratio: 4.3
[3]
  Ratio: 0.8

## CCOC(=O)c1cnc2ccnn2c1N
[4]
  inhibition at 100 µg/mL: 94%
[5]
  inhibition at 50 µg/mL: 50%
[2]
  Ratio: 0.9
[3]
  Ratio: 1

## CCOc1cc(C)nc2ccnn12
[2]
  Ratio: 1.4

## COC(CNc1cc(C)nc2c(Br)cnn12)OC
[2]
  Ratio: 6.8

## CCOC(=O)c1cnc2c(Br)cnn2c1N(CC)CC
[1]
  Ratio: 3.5
[2]
  Ratio: 6
[3]
  Ratio: 6

## CCOC(=O)c1cnc2ccnn2c1S
[1]
  Ratio: 1.2
[2]
  Ratio: 2
[3]
  Ratio: 1

## CCOC(=O)c1cnc2c(Br)cnn2c1N
[4]
  inhibition at 100 µg/mL: 68%
[6]
  inhibition at 25 µg/mL: 67%
[7]
  Ratio: Insoluble

## CCOC(=O)c1cnc2ccnn2c1NN(C)C
[2]
  Ratio: 2
[3]
  Ratio: 1.1

## Nc1ncnc2c1ncn2[C@@H]1O[C@H](CO)[C@@H](O)[C@H]1O [ADENOSINE]
[8]
  inhibition at 100 µg/mL: 64%

## CCOC(=O)c1cnc2c(Br)cnn2c1O
[4]
  inhibition at 100 µg/mL: 88%
[5]
  inhibition at 50 µg/mL: 34%
[2]
  Ratio: 0.5
[3]
  Ratio: 1

## CCCNc1c(OCC)cnc2c(CC)cnn12
[2]
  Ratio: 3.7
[3]
  Ratio: 3.4

## CCOC(=O)c1cnc2ccnn2c1NCC(=O)O
[4]
  inhibition at 100 µg/mL: 76%
[5]
  inhibition at 50 µg/mL: 67%
[2]
  Ratio: 1.7
[3]
  Ratio: 1.2

## CCOC(=O)c1cnc2c(Br)cnn2c1NCC(=O)O
[1]
  Ratio: 2.6
[2]
  Ratio: 2.4
[3]
  Ratio: 1.5

## CCCOc1c(OCC)cnc2c(CC)cnn12
[2]
  Ratio: 1.6
[3]
  Ratio: 1.3

## CCCNc1c(C(=O)OCC)cnc2ccnn12
[2]
  Ratio: 5.9
[3]
  Ratio: 13

## CCOC(=O)c1cnc2c([N+](=O)[O-])cnn2c1N
[7]
  Ratio: Insoluble

## Cc1cc(N2CCCCC2)n2nccc2n1
[9]
  Ratio: 2.4
[10]
  Ratio: 1.5

## CCCNc1cc(C)nc2c(CC)cnn12
[2]
  Ratio: 9.4

## CCOC(=O)c1cnc2c(CC)cnn2c1SCC
[2]
  Ratio: 13
[3]
  Ratio: 5.5

## CCOC(=O)c1cnc2c(C(=O)OCC)cnn2c1N
[4]
  inhibition at 100 µg/mL: 96%
[5]
  inhibition at 50 µg/mL: 47%
[1]
  Ratio: 0.7
[2]
  Ratio: 1.5
[3]
  Ratio: 2

## CCCCNc1cc(C)nc2c(Br)cnn12
[2]
  Ratio: 1.5

## CCNc1c(C(=O)OCC)cnc2ccnn12
[4]
  inhibition at 100 µg/mL: 86%
[5]
  inhibition at 50 µg/mL: 42%
[2]
  Ratio: 4.3
[3]
  Ratio: 5.2

## Cc1cc(NN)n2nccc2n1
[2]
  Ratio: 1.5

## CCOC(=O)c1cnc2c(CC)cnn2c1NN(C)C
[2]
  Ratio: 3.7
[3]
  Ratio: 1.4

## CCCNc1c(C(=O)OCC)cnc2c(Br)cnn12
[4]
  inhibition at 100 µg/mL: 50%
[2]
  Ratio: 6
[3]
  Ratio: 7.2

## CCCOc1c(C(=O)OCC)cnc2c(Br)cnn12
[2]
  Ratio: 2.7
[3]
  Ratio: 1.8

## Cc1cc(NCCO)n2nccc2n1
[2]
  Ratio: 0.5

## CCCOc1cc(C)nc2c(CC)cnn12
[2]
  Ratio: 5.4

## CCOC(=O)c1cnc2c(C(=O)OCC)cnn2c1O
[4]
  inhibition at 100 µg/mL: 68%
[5]
  inhibition at 50 µg/mL: 23%
[2]
  Ratio: 0.6
[3]
  Ratio: 0.4

## CCCOc1c(C(=O)OCC)cnc2c(CC)cnn12
[2]
  Ratio: 2.4
[3]
  Ratio: 2.4

## CCCNc1c(C(=O)OCC)cnc2c(CC)cnn12
[2]
  Ratio: 3.6
[3]
  Ratio: 3.2

## CCOC(=O)c1cnc2ccnn2c1Cl
[2]
  Ratio: 0.6
[3]
  Ratio: 0.6
